Measured values from ChEMBL document CHEMBL1137240, “Conjugation of adenosine and hexa-(D-arginine) leads to a nanomolar bisubstrate-analog inhibitor of basophilic protein kinases” (J Med Chem, 2006).

How the values were obtained:
[1] = target: Serine/threonine-protein kinase Sgk1 (Homo sapiens) (UniProt O00141); assay: Percent residual activity, relative to control, of SGK at 1 uM concentration of inhibitor in presence of 20 uM ATP
How it was run: (§1)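 It is expressed as percent of activity in control incubations without inhibitor, as the mean of duplicate determinations. The protocol follows earlier published panel methods.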

[2] = target: Dual specificity tyrosine-phosphorylation-regulated kinase 1A (Homo sapiens) (UniProt Q13627); assay: Percent residual activity, relative to control, of DYRK1a at 1 uM concentration of inhibitor in presence of 50 uM ATP; how it was run: as §1
[3] = target: Tyrosine-protein kinase Lck (Homo sapiens) (UniProt P06239); assay: Percent residual activity, relative to control, of Lck at 1uM concentration of inhibitor in presence of 50uM ATP; how it was run: as §1
[4] = target: Serine/threonine-protein kinase 3 (Homo sapiens) (UniProt Q13188); assay: Percent residual activity, relative to control, of MST2 at 1 uM concentration of inhibitor in presence of 20 uM ATP; how it was run: as §1
[5] = target: Mitogen-activated protein kinase 14 (Homo sapiens) (UniProt Q16539); assay: Percent residual activity, relative to control, of SAPK2a/p38 at 1 uM concentration of inhibitor in presence of 50 uM ATP; how it was run: as §1
[6] = target: RAC-alpha serine/threonine-protein kinase (Homo sapiens) (UniProt P31749); assay: Percent residual activity, relative to control, of PKB alpha (no ph) at 1 uM concentration of inhibitor in presence of 5 uM ATP; how it was run: as §1
[7] = target: Mitogen-activated protein kinase 13 (Homo sapiens) (UniProt O15264); assay: Percent residual activity, relative to control, of SAPK4/p38 delta at 1 uM concentration of inhibitor in presence of 5 uM ATP; how it was run: as §1
Chain of Mitogen-activated protein kinase 13 (Homo sapiens) (O15264 whole entry): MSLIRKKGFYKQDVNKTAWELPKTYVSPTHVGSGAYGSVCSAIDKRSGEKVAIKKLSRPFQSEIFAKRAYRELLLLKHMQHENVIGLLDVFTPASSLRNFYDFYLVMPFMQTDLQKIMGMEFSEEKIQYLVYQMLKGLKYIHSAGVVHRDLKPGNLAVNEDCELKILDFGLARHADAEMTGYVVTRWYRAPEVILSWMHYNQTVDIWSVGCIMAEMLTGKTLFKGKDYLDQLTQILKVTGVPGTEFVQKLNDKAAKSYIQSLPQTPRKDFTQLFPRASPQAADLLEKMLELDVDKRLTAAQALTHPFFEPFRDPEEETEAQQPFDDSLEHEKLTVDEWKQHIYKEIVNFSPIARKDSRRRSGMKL

[8] = target: MAP kinase-activated protein kinase 5 (Homo sapiens) (UniProt Q8IW41); assay: Percent residual activity, relative to control, of PRAK at 1uM concentration of inhibitor in presence of 20uM ATP; how it was run: as §1
[9] = target: Mitogen-activated protein kinase 12 (Homo sapiens) (UniProt P53778); assay: Percent residual activity, relative to control, of SAPK3/p38 gamma at 1 uM concentration of inhibitor in presence of 5 uM ATP; how it was run: as §1
Chain of Mitogen-activated protein kinase 12 (Homo sapiens) (P53778 whole entry): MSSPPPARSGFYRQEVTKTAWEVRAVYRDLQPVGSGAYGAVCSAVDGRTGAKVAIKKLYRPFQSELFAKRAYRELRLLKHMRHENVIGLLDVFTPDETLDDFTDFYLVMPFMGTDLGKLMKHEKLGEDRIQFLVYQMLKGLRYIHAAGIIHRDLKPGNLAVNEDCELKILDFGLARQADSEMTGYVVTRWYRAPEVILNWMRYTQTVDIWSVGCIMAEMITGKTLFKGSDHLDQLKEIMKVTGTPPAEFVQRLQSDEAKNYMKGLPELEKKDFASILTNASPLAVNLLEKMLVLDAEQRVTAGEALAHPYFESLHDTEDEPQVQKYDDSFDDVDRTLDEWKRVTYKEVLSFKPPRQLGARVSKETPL

Homo sapiens [10] = species: Homo sapiens; assay: Percent residual activity, relative to control, of CAMK-1 at 1 uM concentration of inhibitor in presence of 50 uM ATP; how it was run: as §1
[11] = target: MAP kinase-activated protein kinase 2 (Homo sapiens) (UniProt P49137); assay: Percent residual activity, relative to control, of MAPKAP-K2 at 1 uM concentration of inhibitor in presence of 20 uM ATP; how it was run: as §1
[12] = target: Mitogen-activated protein kinase 10 (Homo sapiens) (UniProt P53779); assay: Percent residual activity, relative to control, of JNK3 at 1uM concentration of inhibitor in presence of 50uM ATP; how it was run: as §1
[13] = target: Serine/threonine-protein kinase pim-2 (Homo sapiens) (UniProt Q9P1W9); assay: Percent residual activity, relative to control, of PIM2 at 1uM concentration of inhibitor in presence of 5uM ATP; how it was run: as §1
Chain of Serine/threonine-protein kinase pim-2 (Homo sapiens) (Q9P1W9 whole entry, looked up): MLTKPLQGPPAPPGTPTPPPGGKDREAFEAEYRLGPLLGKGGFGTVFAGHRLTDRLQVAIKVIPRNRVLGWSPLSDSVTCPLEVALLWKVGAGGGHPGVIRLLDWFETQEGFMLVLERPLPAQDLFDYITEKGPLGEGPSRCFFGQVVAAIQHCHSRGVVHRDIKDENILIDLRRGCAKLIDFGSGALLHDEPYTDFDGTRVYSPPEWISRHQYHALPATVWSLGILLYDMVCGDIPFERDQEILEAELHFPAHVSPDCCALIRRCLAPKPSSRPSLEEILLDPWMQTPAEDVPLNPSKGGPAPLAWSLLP

[14] = target: Serine/threonine-protein kinase Chk2 (Homo sapiens) (UniProt O96017); assay: Percent residual activity, relative to control, of CHK2 at 1uM concentration of inhibitor in presence of 20uM ATP; how it was run: as §1
[15] = target: Mitogen-activated protein kinase 15 (Homo sapiens) (UniProt Q8TD08); assay: Percent residual activity, relative to control, of ERK8 at 1 uM concentration of inhibitor in presence of 5 uM ATP; how it was run: as §1
Chain of Mitogen-activated protein kinase 15 (Homo sapiens) (Q8TD08 whole entry): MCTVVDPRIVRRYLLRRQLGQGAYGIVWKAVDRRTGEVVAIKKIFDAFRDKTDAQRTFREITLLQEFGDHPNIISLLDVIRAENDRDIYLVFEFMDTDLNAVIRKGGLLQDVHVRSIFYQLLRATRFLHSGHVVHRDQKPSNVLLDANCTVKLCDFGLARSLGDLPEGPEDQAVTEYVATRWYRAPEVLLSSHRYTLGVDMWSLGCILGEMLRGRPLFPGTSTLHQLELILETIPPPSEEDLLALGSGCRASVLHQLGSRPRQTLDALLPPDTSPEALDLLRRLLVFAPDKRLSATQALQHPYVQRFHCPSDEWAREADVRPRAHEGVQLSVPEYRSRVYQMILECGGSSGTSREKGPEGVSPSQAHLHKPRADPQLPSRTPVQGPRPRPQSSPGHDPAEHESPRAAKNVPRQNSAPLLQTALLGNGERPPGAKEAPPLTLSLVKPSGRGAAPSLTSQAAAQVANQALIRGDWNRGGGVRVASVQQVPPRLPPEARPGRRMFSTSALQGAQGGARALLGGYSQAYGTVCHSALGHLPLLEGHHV

[16] = target: Tyrosine-protein kinase CSK (Homo sapiens) (UniProt P41240); assay: Percent residual activity, relative to control, of CSK at 1 uM concentration of inhibitor in presence of 20 uM ATP; how it was run: as §1
Homo sapiens [17] = species: Homo sapiens; assay: Percent residual activity, relative to control, of MAPKAP-K1b/Rsk2 at 1 uM concentration of inhibitor in presence of 50 uM ATP; how it was run: as §1
[18] = target: Serine/threonine-protein kinase D1 (Homo sapiens) (UniProt Q15139); assay: Percent residual activity, relative to control, of PKD1 at 1 uM concentration of inhibitor in presence of 50 uM ATP; how it was run: as §1
Chain of Serine/threonine-protein kinase D1 (Homo sapiens) (Q15139 whole entry): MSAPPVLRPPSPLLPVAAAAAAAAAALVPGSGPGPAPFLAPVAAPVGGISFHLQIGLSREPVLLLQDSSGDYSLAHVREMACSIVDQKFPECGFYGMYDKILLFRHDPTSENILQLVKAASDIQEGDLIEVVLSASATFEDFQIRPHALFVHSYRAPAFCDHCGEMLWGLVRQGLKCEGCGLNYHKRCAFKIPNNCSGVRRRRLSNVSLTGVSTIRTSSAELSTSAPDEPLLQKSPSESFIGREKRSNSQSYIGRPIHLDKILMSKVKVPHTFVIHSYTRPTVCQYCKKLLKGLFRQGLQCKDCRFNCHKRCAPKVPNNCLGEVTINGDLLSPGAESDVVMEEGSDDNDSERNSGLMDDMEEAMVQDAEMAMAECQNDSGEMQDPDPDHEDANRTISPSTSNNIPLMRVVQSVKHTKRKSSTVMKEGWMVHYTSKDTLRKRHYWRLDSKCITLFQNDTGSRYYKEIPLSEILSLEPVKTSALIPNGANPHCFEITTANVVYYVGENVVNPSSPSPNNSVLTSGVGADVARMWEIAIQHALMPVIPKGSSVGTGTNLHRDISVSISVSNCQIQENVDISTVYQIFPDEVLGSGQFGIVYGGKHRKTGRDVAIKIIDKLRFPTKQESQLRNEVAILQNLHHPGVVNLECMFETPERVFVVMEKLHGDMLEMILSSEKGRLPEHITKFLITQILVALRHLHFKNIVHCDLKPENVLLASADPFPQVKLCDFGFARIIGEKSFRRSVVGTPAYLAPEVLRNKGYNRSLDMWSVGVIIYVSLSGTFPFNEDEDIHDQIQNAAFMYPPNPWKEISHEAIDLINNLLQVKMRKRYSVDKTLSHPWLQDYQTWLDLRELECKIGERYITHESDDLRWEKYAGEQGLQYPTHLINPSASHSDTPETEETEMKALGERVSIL

[19] = target: Myosin light chain kinase, smooth muscle (Homo sapiens) (UniProt Q15746); assay: Percent residual activity, relative to control, of smMLCK at 1uM concentration of inhibitor in presence of 50uM ATP
Chain of Myosin light chain kinase, smooth muscle (Homo sapiens) (Q15746 whole entry): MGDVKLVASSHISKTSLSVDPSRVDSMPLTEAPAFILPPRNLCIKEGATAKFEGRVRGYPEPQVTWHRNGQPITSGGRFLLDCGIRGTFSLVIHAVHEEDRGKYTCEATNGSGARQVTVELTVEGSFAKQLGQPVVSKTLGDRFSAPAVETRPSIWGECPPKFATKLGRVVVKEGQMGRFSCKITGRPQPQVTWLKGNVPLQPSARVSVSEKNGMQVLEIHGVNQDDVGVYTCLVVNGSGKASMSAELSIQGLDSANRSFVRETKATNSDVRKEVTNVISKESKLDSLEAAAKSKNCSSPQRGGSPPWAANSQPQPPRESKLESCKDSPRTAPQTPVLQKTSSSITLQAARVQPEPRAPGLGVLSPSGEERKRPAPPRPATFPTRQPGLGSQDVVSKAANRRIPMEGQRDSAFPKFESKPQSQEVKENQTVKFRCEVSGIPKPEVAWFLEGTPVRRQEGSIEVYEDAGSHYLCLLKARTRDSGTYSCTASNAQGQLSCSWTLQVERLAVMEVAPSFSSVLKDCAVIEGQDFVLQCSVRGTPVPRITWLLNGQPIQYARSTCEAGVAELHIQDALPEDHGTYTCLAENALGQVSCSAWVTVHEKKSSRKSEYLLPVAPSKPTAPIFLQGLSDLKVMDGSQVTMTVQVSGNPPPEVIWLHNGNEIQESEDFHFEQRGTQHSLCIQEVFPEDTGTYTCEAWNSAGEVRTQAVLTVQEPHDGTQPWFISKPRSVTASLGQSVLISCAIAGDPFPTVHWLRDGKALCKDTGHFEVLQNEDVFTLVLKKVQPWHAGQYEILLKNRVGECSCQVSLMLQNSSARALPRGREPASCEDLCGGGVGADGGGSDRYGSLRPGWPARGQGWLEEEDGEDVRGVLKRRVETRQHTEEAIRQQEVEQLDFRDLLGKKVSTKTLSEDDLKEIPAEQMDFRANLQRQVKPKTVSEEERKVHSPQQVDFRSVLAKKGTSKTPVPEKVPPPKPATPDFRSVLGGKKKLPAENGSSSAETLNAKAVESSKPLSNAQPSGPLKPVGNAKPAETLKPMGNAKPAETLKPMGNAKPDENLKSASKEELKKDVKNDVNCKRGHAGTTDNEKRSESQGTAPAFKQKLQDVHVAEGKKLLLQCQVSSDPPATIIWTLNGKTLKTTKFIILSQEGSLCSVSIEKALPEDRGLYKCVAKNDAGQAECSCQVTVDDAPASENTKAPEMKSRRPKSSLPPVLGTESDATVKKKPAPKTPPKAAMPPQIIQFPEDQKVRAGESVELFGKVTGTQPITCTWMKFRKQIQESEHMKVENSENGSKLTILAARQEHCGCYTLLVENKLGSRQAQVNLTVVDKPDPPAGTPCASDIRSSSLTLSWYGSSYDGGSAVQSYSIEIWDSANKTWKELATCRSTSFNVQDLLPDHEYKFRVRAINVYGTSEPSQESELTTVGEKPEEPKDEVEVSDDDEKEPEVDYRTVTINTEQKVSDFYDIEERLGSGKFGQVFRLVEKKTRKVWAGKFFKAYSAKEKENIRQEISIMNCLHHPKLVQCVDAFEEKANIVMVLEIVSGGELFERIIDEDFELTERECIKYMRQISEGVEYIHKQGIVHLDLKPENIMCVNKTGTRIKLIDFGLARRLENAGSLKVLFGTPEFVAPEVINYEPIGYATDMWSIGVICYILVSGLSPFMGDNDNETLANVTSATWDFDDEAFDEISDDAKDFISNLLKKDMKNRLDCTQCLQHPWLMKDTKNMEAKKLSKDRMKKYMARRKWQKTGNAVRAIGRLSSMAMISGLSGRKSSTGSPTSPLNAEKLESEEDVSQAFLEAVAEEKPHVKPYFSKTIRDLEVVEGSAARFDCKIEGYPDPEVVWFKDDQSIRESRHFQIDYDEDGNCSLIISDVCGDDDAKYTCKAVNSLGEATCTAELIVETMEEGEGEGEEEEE
How it was run: (§2)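 Methods followed an earlier description. Activity is given as percent residual activity relative to control incubations with the inhibitor omitted. Values are means of duplicate determinations.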

[20] = target: c-Jun N-terminal kinase, JNK (Homo sapiens) (UniProt P45983+P53779+P45984); assay: Percent residual activity, relative to control, of JNK/SAPK1c at 1 uM concentration of inhibitor in presence of 20 uM ATP; assay type: protein assay; how it was run: as §1
[21] = target: Proto-oncogene tyrosine-protein kinase Src (Homo sapiens) (UniProt P12931); assay: Percent residual activity, relative to control, of Src at 1 uM concentration of inhibitor in presence of 50 uM ATP; how it was run: as §2
[22] = target: RAC-beta serine/threonine-protein kinase (Homo sapiens) (UniProt P31751); assay: Percent residual activity, relative to control, of PKB beta at 1uM concentration of inhibitor in presence of 50uM ATP; how it was run: as §1
[23] = target: SRSF protein kinase 1 (Homo sapiens) (UniProt Q96SB4); assay: Percent residual activity, relative to control, of SRPK1 at 1 uM concentration of inhibitor in presence of 50 uM ATP; how it was run: as §1
Chain of SRSF protein kinase 1 (Homo sapiens) (Q96SB4 whole entry): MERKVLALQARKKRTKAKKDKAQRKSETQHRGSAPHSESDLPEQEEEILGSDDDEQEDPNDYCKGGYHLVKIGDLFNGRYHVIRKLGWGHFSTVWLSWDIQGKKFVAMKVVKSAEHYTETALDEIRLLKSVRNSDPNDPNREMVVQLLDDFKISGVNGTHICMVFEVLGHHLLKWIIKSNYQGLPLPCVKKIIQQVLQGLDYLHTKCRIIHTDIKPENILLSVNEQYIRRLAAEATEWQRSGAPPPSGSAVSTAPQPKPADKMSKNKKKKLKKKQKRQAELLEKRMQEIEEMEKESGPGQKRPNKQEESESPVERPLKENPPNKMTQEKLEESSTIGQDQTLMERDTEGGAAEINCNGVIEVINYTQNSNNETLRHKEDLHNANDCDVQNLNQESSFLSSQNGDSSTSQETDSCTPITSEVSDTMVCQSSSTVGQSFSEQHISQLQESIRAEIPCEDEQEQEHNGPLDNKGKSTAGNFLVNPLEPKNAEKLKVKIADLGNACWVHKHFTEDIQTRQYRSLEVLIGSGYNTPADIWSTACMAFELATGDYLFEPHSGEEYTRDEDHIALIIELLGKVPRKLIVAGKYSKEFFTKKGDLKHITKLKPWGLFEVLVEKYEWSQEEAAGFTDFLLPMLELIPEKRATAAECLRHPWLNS

[24] = target: AMP-activated protein kinase, AMPK (Homo sapiens) (UniProt P54646+O43741+P54619+Q9UGJ0+Q9Y478+Q13131+Q9UGI9); assay: Percent residual activity, relative to control, of AMPK at 1 uM concentration of inhibitor in presence of 50 uM ATP; assay type: protein-complex assay; how it was run: as §1
[25] = target: MAP kinase-activated protein kinase 3 (Homo sapiens) (UniProt Q16644); assay: Percent residual activity, relative to control, of MAPKAP-K3 at 1 uM concentration of inhibitor in presence of 20 uM ATP; how it was run: as §1

## N=C(N)NCCC[C@@H](NC(=O)[C@@H](CCCNC(=N)N)NC(=O)[C@@H](CCCNC(=N)N)NC(=O)[C@@H](CCCNC(=N)N)NC(=O)[C@@H](CCCNC(=N)N)NC(=O)[C@@H](CCCNC(=N)N)NC(=O)CCCCCNC(=O)[C@H]1O[C@@H](n2cnc3c(N)ncnc32)[C@H](O)[C@@H]1O)C(N)=O
[1]
  Activity: 16%
[2]
  Activity: 72%
[3]
  Activity: 70%
[4]
  Activity: 77%
[5]
  Activity: 79%
[6]
  Activity: 2%
[7]
  Activity: 107%
[8]
  Activity: 89%
[9]
  Activity: 111%
Homo sapiens [10]
  Activity: 15%
[11]
  Activity: 85%
[12]
  Activity: 91%
[13]
  Activity: 38%
[14]
  Activity: 14%
[15]
  Activity: 50%
[16]
  Activity: 48%
Homo sapiens [17]
  Activity: 12%
[18]
  Activity: 54%
[19]
  Activity: 72%
[20]
  Activity: 70%
[21]
  Activity: 84%
[22]
  Activity: 3%
[23]
  Activity: 100%
[24]
  Activity: 48%
[25]
  Activity: 67%
